Experiments:
HeLa cells [1] = assay: Uptake of myr-TP-LyP-1 nanocomplexes in the presence of endocytosis inhibitors; type: cell-based, human; conditions: inhibitor 1 h at 37 °C, then nanocomplexes (2 μM peptide, 100 nM siRNA) 1 h, flow cytometry
How it was run: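 HeLa cells at ~70% confluence. Small-molecule inhibitors applied 1 h at 37 °C. Then nanocomplexes of labelled peptide (2 μM) with GFP siRNA (100 nM) added for a further 1 h at 37 °C. Cells washed three times with cold PBS, trypsinised, and uptake read by flow cytometry.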

HeLa cells [2] = assay: Endosomal escape, codelivery of Calcein, fluorescence microscopy; type: cell-based, human
How it was run: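 HeLa cells plated 48 h ahead to ≥70% confluence. Calcein 0.25 mM added alone or with nanocomplexes (100 nM siRNA) in DMEM + 10% bovine serum, 1 h, 37 °C. Cells washed three times in PBS and imaged live (FITC filter). Cells with diffuse cytoplasmic fluorescence counted in ≥8 random fields, normalised to total cells (500–800 per carrier per experiment), reported as mean % per field.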

`OCC1OC(O)CC(O)C1O` (stereo not shown) [deoxyglucose] was tested, and the “uptake of myr-TP-LyP-1 nanocomplexes in the presence of the inhibitor” value (shortened to “uptake … of the inhibitor”) (HeLa cells [1]) was “significantly decreased”.

`C[C@@H](O)[C@@H]1NC(=O)[C@H](CCCNC(=N)N)NC(=O)[C@H](CCCCN)NC(=O)[C@H](CC(N)=O)NC(=O)CNC(=O)[C@@H](N)CSSC[C@@H](C(=O)O)NC(=O)CNC(=O)[C@H](CCCNC(=N)N)NC1=O` [LyP-1] was tested, and the “endosomal escape” value (HeLa cells [2]) was “little or no endosomal escape”.

For `N=C(N)NC(=O)c1nc(Cl)c(N)nc1N` [amiloride], the “uptake … of the inhibitor” value (HeLa cells [1]) was “significantly decreased”.

With `CCCCCCCCCC(=O)NC(CN1CCOCC1)C(O)c1ccccc1` (stereo not shown) [PDMP] the “uptake … of the inhibitor” value (HeLa cells [1]) was “significantly decreased”.

Reference: paper PMC3478735 (ACS Nano, 2012)
